How the values were obtained:
Plasma = experiment: Inhibition of PAF-induced platelet aggregation in rabbit platelet-rich plasma; assay type: functional; details: Oryctolagus cuniculus
How it was run: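 Rabbit platelet-rich plasma was prepared from New Zealand rabbit auricular-artery blood collected in 3.8% citrate (pH 7.4) and spun 15 min at 1200 rpm. Antagonists in EtOH (10⁻² to 10⁻⁷ M) were added to stirred PRP for 2 min, then challenged with 2.5 nM PAF. Aggregation was followed by light transmission against a PAF-alone control. IC50 was taken from dose–response curves (five or six determinations).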

[1] = system: Human immunodeficiency virus 1; experiment: Antiviral activity against HIV1 BAL in human MDM cells; assay type: functional, organism-based; details: Human immunodeficiency virus 1, BAL
How it was run: (§1)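 Monocyte-derived macrophages were infected with the macrophage-tropic HIV-1/Ba-L strain. HIV-1 replication was read as reverse transcriptase activity in culture supernatants. Values come from a single measurement.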

[2] = Cytotoxicity against human MDM cells by neutral red staining; assay type: cell-based
How it was run: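 Fifty percent cytotoxic concentration in monocyte-derived macrophages, assessed by neutral red staining.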

[3] = system: Human immunodeficiency virus 1; experiment: Inhibition of HIV1 BAL replication in MDM cells assessed by measuring reverse transcriptase at 100 uM; assay type: functional; details: Human immunodeficiency virus 1, BAL; how it was run: as §1
Mus musculus = species: Mus musculus; experiment: Blood-brain transfer coefficient in OF1 mouse by in situ brain perfusion method; assay type: ADME, organism-based; details: in vivo
How it was run: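 In situ brain perfusion in anaesthetized mice (ip xylazine 8 mg/kg, ketamine 140 mg/kg) through a right common carotid catheter. Perfusate was bicarbonate-buffered saline with 9 mM D-glucose, gassed 95% O2/5% CO2, pH 7.4, 37 °C, carrying [³H]tracer at 0.3–0.4 μCi/mL, with [¹⁴C]sucrose as vascular marker. Brain distribution volume was computed from right-hemisphere radioactivity; five animals.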

[4] = Cytotoxicity against human MDM cells by neutral red staining at 10 uM; assay type: cell-based
[5] = Cytotoxicity against human MDM cells by neutral red staining at 1 uM; assay type: cell-based
Rattus norvegicus [6] = experiment: AUC in Sprague-Dawley rat at 100 mg/kg, iv normalized to 1 mg/kg; assay type: ADME, organism-based, Plasma; details: in vivo
How it was run: (§2)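 Single dose given to male Sprague–Dawley rats, three animals. Each animal received 100 mg/kg iv and 500 mg/kg orally. Plasma Cmax, t1/2, AUC and oral bioavailability were determined, and all parameters were normalized to a 1 mg/kg dose so the two routes could be compared.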

Rattus norvegicus [7] = experiment: Cmax in Sprague-Dawley rat at 500 mg/kg, po normalized to 1 mg/kg; assay type: ADME, organism-based; set-up: dose 500 mg/kg, route oral; details: in vivo; how it was run: as §2
[8] = Half life in Sprague-Dawley rat at 100 mg/kg, iv normalized to 1 mg/kg; assay type: ADME, organism-based; details: in vivo; how it was run: as §2
Rattus norvegicus [9] = experiment: Cmax in Sprague-Dawley rat at 100 mg/kg, iv normalized to 1 mg/kg; assay type: ADME, organism-based; set-up: dose 100 mg/kg, route intravenous; details: in vivo; how it was run: as §2
[10] = Half life in Sprague-Dawley rat at 500 mg/kg, po normalized to 1 mg/kg; assay type: ADME, organism-based; details: in vivo; how it was run: as §2
Rattus norvegicus [11] = experiment: AUC in Sprague-Dawley rat at 500 mg/kg, po normalized to 1 mg/kg; assay type: ADME, organism-based, Plasma; details: in vivo; how it was run: as §2
[12] = Partition coefficient, log P of the compound; assay type: physicochemical; details: octanol/water
[13] = Bioavailability in Sprague-Dawley rat at 500 mg/kg, po normalized to 1 mg/kg; assay type: ADME, organism-based; details: in vivo; how it was run: as §2

Compound	IC50 (Plasma) [µM]	IC50 [1] [µM]	CC50 [2] [µM]	also measured
CCCCCCNC(=O)NCC1CN(C(=O)c2cc(OC)c(OC)c(OC)c2)CCN1C(=O)c1cc(OC)c(OC)c(OC)c1 (stereo not drawn)	> 10	1	> 100	
CCCN(CCC)C(=O)NCC1CN(C(=O)c2cc(OC)c(OC)c(OC)c2)CCN1C(=O)c1cc(OC)c(OC)c(OC)c1 (stereo not drawn)	> 10	> 10	> 100	
CCCN(CCC)C(=O)OCC1CN(C(=O)c2cc(OC)c(OC)c(OC)c2)CCN1C(=O)c1cc(OC)c(OC)c(OC)c1 (stereo not drawn)	0.37		> 100	inhibition at 100 µM [3]: 66%
CCCCNC(=O)OCC1CN(C(=O)c2cc(OC)c(OC)c(OC)c2)CCN1C(=O)c1cc(OC)c(OC)c(OC)c1 (stereo not drawn)	0.67	10	> 100	
COc1cc(C(=O)N2CCN(C(=O)c3cc(OC)c(OC)c(OC)c3)C(COC(=S)N(C)C)C2)cc(OC)c1OC (stereo not drawn)	1.6		> 100	inhibition at 100 µM [3]: 76%
CCC(=O)OCC1CN(C(=O)c2cc(OC)c(OC)c(OC)c2)CCN1C(=O)c1cc(OC)c(OC)c(OC)c1 (stereo not drawn)	0.158	> 100	> 100	
CCN(CC)C(=O)NCC1CN(C(=O)c2cc(OC)c(OC)c(OC)c2)CCN1C(=O)c1cc(OC)c(OC)c(OC)c1 (stereo not drawn)	> 10	40	> 100	
COc1cc(C(=O)N2CCN(C(=O)c3cc(OC)c(OC)c(OC)c3)C(CNC(=O)OC(C)C)C2)cc(OC)c1OC (stereo not drawn)	5	25	> 100	
COc1cc(C(=O)N2CCN(C(=O)c3cc(OC)c(OC)c(OC)c3)C(CNC(=O)Nc3c(C)cccc3C)C2)cc(OC)c1OC (stereo not drawn)	> 10	32	> 100	
[3H]COc1c(OC)cc(C(=O)N2CCN(C(=O)c3cc(OC)c(OC)c(OC)c3)C(COC(=O)N(CC)CC)C2)cc1OC (stereo not drawn)				Kin (Mus musculus): 1.02 µL/s/g
CCN(CC)C(=S)OCC1CN(C(=O)c2cc(OC)c(OC)c(OC)c2)CCN1C(=O)c1cc(OC)c(OC)c(OC)c1 (stereo not drawn)	> 5		> 1	Activity [4]: Toxic; Activity [5]: Not Active
CCN(CC)C(=O)OCC1CN(C(=O)c2cc(OC)c(OC)c(OC)c2)CCN1C(=O)c1cc(OC)c(OC)c(OC)c1 (stereo not drawn) [PMS-601]	8	11	> 1000	AUC (Rattus norvegicus [6]): 1828 ng·h/mL; Cmax (Rattus norvegicus [7]): 33 ng/mL; half-life [8]: 2.14 h; Cmax (Rattus norvegicus [9]): 861 ng/mL; half-life [10]: 2.29 h; AUC (Rattus norvegicus [11]): 177 ng·h/mL; logP [12]: 0.8; bioavailability [13]: 10.9%

— ChEMBL document CHEMBL1149263, “Structure-activity relationships in platelet-activating factor. 12. Synthesis and biological evaluation of platelet-activating factor antagonists with anti-HIV-1 activity” (J Med Chem, 2004)
